Source: ChEMBL document CHEMBL1153559, “Role of a sodium-dependent symporter homologue in the thermosensitivity of beta-lactam antibiotic resistance and cell wall composition in Staphylococcus aureus” (2008)
Converted amounts (≈) assume the structure as drawn. Bridge positions count the residues as written; N and C are the ends. Square brackets hold non-standard residues; d marks the D form. Peptide text beside a SMILES is read from it. * marks the point of attachment. Ileψ(thiazoline)Cys = CC[C@H](C)[C@H](N)C1=N[C@H](C(=O)*)CS1; dOrn = NCCC[C@@H](N)C(=O)O

What was measured:
Format in all cases: functional
Staphylococcus aureus [1] = assay: Antimicrobial activity against methicillin-resistant Staphylococcus aureus COL at 37 degC by population analysis method
Outline: (§1)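 Population analysis: S. aureus cultures were grown overnight in TSB, then plated at different cell concentrations on agar containing twofold serial methicillin concentrations. Colonies were counted after 48 h of incubation at 37 or 42°C, giving a methicillin resistance profile.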

Staphylococcus aureus [2] = assay: Antimicrobial activity against methicillin-resistant Staphylococcus aureus COL at 42 degC by population analysis method; outline: as §1
Staphylococcus aureus [3] = assay: Antimicrobial activity against methicillin-resistant Staphylococcus aureus COL transposon mutant C245 harboring Tn551 gene at 42 degC by population analysis method; outline: as §1
Staphylococcus aureus [4] = assay: Antimicrobial activity against SCCmec type 1 methicillin-resistant Staphylococcus aureus COL D19455-T2 expressing symporter gene smr1 at 37 degC incubated for 24 hrs by E-test; settings: COL D19455-T2, 24 h
Staphylococcus aureus [5] = assay: Antimicrobial activity against SCCmec type 4 methicillin-resistant Staphylococcus aureus COL MW2-T expressing symporter gene smr1 at 37 degC incubated for 24 hrs by E-test
Staphylococcus aureus [6] = assay: Antimicrobial activity against SCCmec type 1 methicillin-resistant Staphylococcus aureus COL 319 expressing symporter gene smr1 at 42 degC incubated for 24 hrs by E-test; settings: COL 319, 24 h
Staphylococcus aureus [7] = assay: Antimicrobial activity against SCCmec type 1 methicillin-resistant Staphylococcus aureus COL 404-T3 expressing symporter gene smr1 at 37 degC incubated for 24 hrs by E-test; settings: COL 404-T3, 24 h
Staphylococcus aureus [8] = assay: Antimicrobial activity against SCCmec type 1 methicillin-resistant Staphylococcus aureus COL E3005 expressing symporter gene smr1 at 42 degC incubated for 24 hrs by E-test; settings: COL E3005, 24 h
Staphylococcus aureus [9] = assay: Antimicrobial activity against SCCmec type 4 methicillin-resistant Staphylococcus aureus COL MW2-T expressing symporter gene smr1 at 42 degC incubated for 24 hrs by E-test
Staphylococcus aureus [10] = assay: Antimicrobial activity against SCCmec type 3 methicillin-resistant Staphylococcus aureus COL 301-T6 expressing symporter gene smr1 at 37 degC incubated for 24 hrs by E-test; settings: COL 301-T6, 24 h
Staphylococcus aureus [11] = assay: Antimicrobial activity against SCCmec type 1 methicillin-resistant Staphylococcus aureus COL C245Td expressing symporter gene smr1 at 37 degC incubated for 24 hrs by E-test
Staphylococcus aureus [12] = assay: Antimicrobial activity against SCCmec type 1 methicillin-resistant Staphylococcus aureus COL 404-T3 expressing symporter gene smr1 at 42 degC incubated for 24 hrs by E-test; settings: COL 404-T3, 24 h
Staphylococcus aureus [13] = assay: Antimicrobial activity against SCCmec type 1 methicillin-resistant Staphylococcus aureus COL 319-T1 expressing symporter gene smr1 at 37 degC incubated for 24 hrs by E-test; settings: COL 319-T1, 24 h
Staphylococcus aureus [14] = assay: Antimicrobial activity against SCCmec type 1 methicillin-resistant Staphylococcus aureus COL E3005-T4 expressing symporter gene smr1 at 37 degC incubated for 24 hrs by E-test; settings: COL E3005-T4, 24 h
Staphylococcus aureus [15] = assay: Antimicrobial activity against SCCmec type 1 methicillin-resistant Staphylococcus aureus COL 319-T1 expressing symporter gene smr1 at 42 degC incubated for 24 hrs by E-test; settings: COL 319-T1, 24 h
Staphylococcus aureus [16] = assay: Antimicrobial activity against SCCmec type 1 methicillin-resistant Staphylococcus aureus COL E2125-T2 expressing symporter gene smr1 at 42 degC incubated for 24 hrs by E-test; settings: COL E2125-T2, 24 h
Staphylococcus aureus [17] = assay: Antimicrobial activity against SCCmec type 3 methicillin-resistant Staphylococcus aureus COL 301-T6 expressing symporter gene smr1 at 42 degC incubated for 24 hrs by E-test; settings: COL 301-T6, 24 h
Staphylococcus aureus [18] = assay: Antimicrobial activity against SCCmec type 1 methicillin-resistant Staphylococcus aureus COL D19455-T2 expressing symporter gene smr1 at 42 degC incubated for 24 hrs by E-test; settings: COL D19455-T2, 24 h
Staphylococcus aureus [19] = assay: Antimicrobial activity against SCCmec type 1 methicillin-resistant Staphylococcus aureus COL D19455 expressing symporter gene smr1 at 37 degC incubated for 24 hrs by E-test; settings: COL D19455, 24 h
Staphylococcus aureus [20] = assay: Antimicrobial activity against SCCmec type 1 methicillin-resistant Staphylococcus aureus COL E3005-T4 expressing symporter gene smr1 at 42 degC incubated for 24 hrs by E-test; settings: COL E3005-T4, 24 h
Staphylococcus aureus [21] = assay: Antimicrobial activity against SCCmec type 1 methicillin-resistant Staphylococcus aureus COL RUSA11-T3 expressing symporter gene smr1 at 37 degC incubated for 24 hrs by E-test; settings: COL RUSA11-T3, 24 h
Staphylococcus aureus [22] = assay: Antimicrobial activity against SCCmec type 3 methicillin-resistant Staphylococcus aureus COL 301 expressing symporter gene smr1 at 42 degC incubated for 24 hrs by E-test; settings: COL 301, 24 h
Staphylococcus aureus [23] = assay: Antimicrobial activity against SCCmec type 1 methicillin-resistant Staphylococcus aureus COL 404 expressing symporter gene smr1 at 42 degC incubated for 24 hrs by E-test; settings: COL 404, 24 h
Staphylococcus aureus [24] = assay: Antimicrobial activity against SCCmec type 1 methicillin-resistant Staphylococcus aureus COL C245Td expressing symporter gene smr1 at 42 degC incubated for 24 hrs by E-test
Staphylococcus aureus [25] = assay: Antimicrobial activity against SCCmec type 1 methicillin-resistant Staphylococcus aureus COL 404 expressing symporter gene smr1 at 37 degC incubated for 24 hrs by E-test; settings: COL 404, 24 h
Staphylococcus aureus [26] = assay: Antimicrobial activity against SCCmec type 1 methicillin-resistant Staphylococcus aureus COL E2125 expressing symporter gene smr1 at 37 degC incubated for 24 hrs by E-test; settings: COL E2125, 24 h
Staphylococcus aureus [27] = assay: Antimicrobial activity against SCCmec type 1 methicillin-resistant Staphylococcus aureus COL E3005 expressing symporter gene smr1 at 37 degC incubated for 24 hrs by E-test; settings: COL E3005, 24 h
Staphylococcus aureus [28] = assay: Antimicrobial activity against SCCmec type 1 methicillin-resistant Staphylococcus aureus COL E2125-T2 expressing symporter gene smr1 at 37 degC incubated for 24 hrs by E-test; settings: COL E2125-T2, 24 h
Staphylococcus aureus [29] = assay: Antimicrobial activity against SCCmec type 1 methicillin-resistant Staphylococcus aureus COL RUSA11-T3 expressing symporter gene smr1 at 42 degC incubated for 24 hrs by E-test; settings: COL RUSA11-T3, 24 h
Staphylococcus aureus [30] = assay: Antimicrobial activity against SCCmec type 1 methicillin-resistant Staphylococcus aureus COL RUSA11 expressing symporter gene smr1 at 42 degC incubated for 24 hrs by E-test; settings: COL RUSA11, 24 h
Staphylococcus aureus [31] = assay: Antimicrobial activity against SCCmec type 1 methicillin-resistant Staphylococcus aureus COL RUSA11 expressing symporter gene smr1 at 37 degC incubated for 24 hrs by E-test; settings: COL RUSA11, 24 h
Staphylococcus aureus [32] = assay: Antimicrobial activity against SCCmec type 1 methicillin-resistant Staphylococcus aureus COL E2125 expressing symporter gene smr1 at 42 degC incubated for 24 hrs by E-test; settings: COL E2125, 24 h
Staphylococcus aureus [33] = assay: Antimicrobial activity against SCCmec type 4 methicillin-resistant Staphylococcus aureus COL MW2 expressing symporter gene smr1 at 42 degC incubated for 24 hrs by E-test; settings: COL MW2, 24 h
Staphylococcus aureus [34] = assay: Antimicrobial activity against SCCmec type 1 methicillin-resistant Staphylococcus aureus COL D19455 expressing symporter gene smr1 at 42 degC incubated for 24 hrs by E-test; settings: COL D19455, 24 h
Staphylococcus aureus [35] = assay: Antimicrobial activity against SCCmec type 3 methicillin-resistant Staphylococcus aureus COL 301 expressing symporter gene smr1 at 37 degC incubated for 24 hrs by E-test; settings: COL 301, 24 h
Staphylococcus aureus [36] = assay: Antimicrobial activity against SCCmec type 4 methicillin-resistant Staphylococcus aureus COL MW2 expressing symporter gene smr1 at 37 degC incubated for 24 hrs by E-test; settings: COL MW2, 24 h
Staphylococcus aureus [37] = assay: Antimicrobial activity against SCCmec type 1 methicillin-resistant Staphylococcus aureus COL 319 expressing symporter gene smr1 at 37 degC incubated for 24 hrs by E-test; settings: COL 319, 24 h

## CC[C@H](C)[C@H](N)C1=N[C@H](C(=O)N[C@@H](CC(C)C)C(=O)N[C@H](CCC(=O)O)C(=O)N[C@H](C(=O)N[C@H]2CCCCNC(=O)[C@H](CC(N)=O)NC(=O)[C@@H](CC(=O)O)NC(=O)[C@H](Cc3cnc[nH]3)NC(=O)[C@@H](Cc3ccccc3)NC(=O)[C@H]([C@@H](C)CC)NC(=O)[C@@H](CCCN)NC2=O)[C@@H](C)CC)CS1 [BACITRACIN] ({Ileψ(thiazoline)Cys}-L[dE]IK[dOrn]I[dF]H[dD]N; lactam 4-C)
Staphylococcus aureus [1]
  MIC: 50 µg/mL (≈ 35.1 µM)
Staphylococcus aureus [2]
  MIC: 50 µg/mL (≈ 35.1 µM)

## N[C@@H]1CONC1=O [CYCLOSERINE]
Staphylococcus aureus [1]
  MIC: 50 µg/mL (≈ 490 µM)
Staphylococcus aureus [2]
  MIC: 50 µg/mL (≈ 490 µM)

## C[C@@H]1O[C@@H]1P(=O)(O)O [FOSFOMYCIN]
Staphylococcus aureus [1]
  MIC: 50 µg/mL (≈ 362 µM)
Staphylococcus aureus [2]
  MIC: 25 µg/mL (≈ 181 µM)

## COc1cccc(OC)c1C(=O)N[C@@H]1C(=O)N2[C@@H]1SC(C)(C)[C@@H]2C(=O)O [METHICILLIN]
Staphylococcus aureus [3]
  MIC: 400 µg/mL (≈ 1050 µM)

## Cc1onc(-c2ccccc2)c1C(=O)N[C@@H]1C(=O)N2[C@@H]1SC(C)(C)[C@@H]2C(=O)O [OXACILLIN]
Staphylococcus aureus [4]
  MIC: 64 µg/mL (≈ 159 µM)
Staphylococcus aureus [5]
  MIC: 8 µg/mL (≈ 19.9 µM)
Staphylococcus aureus [6]
  MIC: 0.75 µg/mL (≈ 1.87 µM)
Staphylococcus aureus [7]
  MIC: > 256 µg/mL
Staphylococcus aureus [8]
  MIC: 0.5 µg/mL (≈ 1.25 µM)
Staphylococcus aureus [9]
  MIC: 0.75 µg/mL (≈ 1.87 µM)
Staphylococcus aureus [10]
  MIC: > 256 µg/mL
Staphylococcus aureus [11]
  MIC: > 256 µg/mL
Staphylococcus aureus [12]
  MIC: > 256 µg/mL
Staphylococcus aureus [13]
  MIC: > 256 µg/mL
Staphylococcus aureus [14]
  MIC: 12 µg/mL (≈ 29.9 µM)
Staphylococcus aureus [15]
  MIC: > 256 µg/mL
Staphylococcus aureus [16]
  MIC: 0.5 µg/mL (≈ 1.25 µM)
Staphylococcus aureus [17]
  MIC: 16 µg/mL (≈ 39.9 µM)
Staphylococcus aureus [18]
  MIC: 0.25 µg/mL (≈ 0.623 µM)
Staphylococcus aureus [19]
  MIC: 1 µg/mL (≈ 2.49 µM)
Staphylococcus aureus [20]
  MIC: 0.38 µg/mL (≈ 0.947 µM)
Staphylococcus aureus [21]
  MIC: 4 µg/mL (≈ 9.96 µM)
Staphylococcus aureus [22]
  MIC: 1 µg/mL (≈ 2.49 µM)
Staphylococcus aureus [23]
  MIC: 1 µg/mL (≈ 2.49 µM)
Staphylococcus aureus [24]
  MIC: > 256 µg/mL
Staphylococcus aureus [25]
  MIC: > 256 µg/mL
Staphylococcus aureus [26]
  MIC: 1 µg/mL (≈ 2.49 µM)
Staphylococcus aureus [27]
  MIC: 1.5 µg/mL (≈ 3.74 µM)
Staphylococcus aureus [28]
  MIC: 128 µg/mL (≈ 319 µM)
Staphylococcus aureus [29]
  MIC: 0.25 µg/mL (≈ 0.623 µM)
Staphylococcus aureus [30]
  MIC: 0.19 µg/mL (≈ 0.473 µM)
Staphylococcus aureus [31]
  MIC: 0.5 µg/mL (≈ 1.25 µM)
Staphylococcus aureus [32]
  MIC: 0.25 µg/mL (≈ 0.623 µM)
Staphylococcus aureus [33]
  MIC: 0.75 µg/mL (≈ 1.87 µM)
Staphylococcus aureus [34]
  MIC: 0.25 µg/mL (≈ 0.623 µM)
Staphylococcus aureus [35]
  MIC: > 256 µg/mL
Staphylococcus aureus [36]
  MIC: 0.75 µg/mL (≈ 1.87 µM)
Staphylococcus aureus [37]
  MIC: > 256 µg/mL

## CN(C)[C@@H]1C(O)=C(C(N)=O)C(=O)[C@@]2(O)C(O)=C3C(=O)c4c(O)cccc4[C@@](C)(O)[C@H]3C[C@@H]12 [TETRACYCLINE]
Staphylococcus aureus [1]
  MIC: 100 µg/mL (≈ 225 µM)
Staphylococcus aureus [2]
  MIC: 100 µg/mL (≈ 225 µM)

## CN[C@H](CC(C)C)C(=O)N[C@H]1C(=O)N[C@@H](CC(N)=O)C(=O)N[C@H]2C(=O)N[C@H]3C(=O)N[C@H](C(=O)N[C@H](C(=O)O)c4cc(O)cc(O)c4-c4cc3ccc4O)[C@H](O)c3ccc(c(Cl)c3)Oc3cc2cc(c3O[C@@H]2O[C@H](CO)[C@@H](O)[C@H](O)[C@H]2O[C@H]2C[C@](C)(N)[C@H](O)[C@H](C)O2)Oc2ccc(cc2Cl)[C@H]1O [VANCOMYCIN]
Staphylococcus aureus [1]
  MIC: 1.5 µg/mL (≈ 1.04 µM)
Staphylococcus aureus [2]
  MIC: 3 µg/mL (≈ 2.07 µM)
